Only some compounds are listed: those with a hit (about 2.9% of all), similar ones and a draw of the others.
OX1R antag-1: blocks the human orexin 1 receptor; O43613; CHO/OX1R cells, Fluo-8 calcium fluorescence, orexin A; inhibition, % at 5 µM; 330,000 tested, 0.43% active; AID 434989;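 active = inhibition above its plate's threshold, mean inhibition of all tested compounds on the plate plus 3 SD, cut at about 37% in these data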;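 note: 0% = orexin A challenge wells and 100% = SB-334867-A antagonist wells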
Target sequence (O43613 whole entry, looked up): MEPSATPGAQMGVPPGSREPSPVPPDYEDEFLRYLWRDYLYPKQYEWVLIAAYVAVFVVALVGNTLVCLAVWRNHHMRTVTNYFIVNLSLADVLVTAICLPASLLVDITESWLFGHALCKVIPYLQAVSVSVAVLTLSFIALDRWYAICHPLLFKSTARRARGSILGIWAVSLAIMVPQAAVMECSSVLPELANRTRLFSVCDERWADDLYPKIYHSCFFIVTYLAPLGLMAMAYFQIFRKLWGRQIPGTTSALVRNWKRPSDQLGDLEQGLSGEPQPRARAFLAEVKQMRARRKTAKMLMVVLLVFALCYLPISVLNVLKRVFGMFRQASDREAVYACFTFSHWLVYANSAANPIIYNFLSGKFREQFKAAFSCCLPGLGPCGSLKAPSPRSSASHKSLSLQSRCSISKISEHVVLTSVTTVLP
OX1R antag-2: blocks the human orexin 1 receptor; OX1R-expressing cells, FRET antagonist read-out; 330,000 tested, 1.8% active; O43613; inhibition, % at 6.6 µM; AID 485270; in the data active = inhibition mostly above about 38%, no sharp cut-off; inactive = mostly below about 40%;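 note: 0% = agonist challenge alone and 100% = reference antagonist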
CHO parental Ca: counter-screen for OX1R antagonists: effect in parental CHO cells | parental CHO-K1, ATP-induced calcium, Fluo-8 fluorescence | inhibition, % at 5.6 µM | 330,000 tested, 0.63% active | AID 463079;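 active = inhibition above that plate's mean sample inhibition plus 3 SD, cut at about 26% in these data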;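 note: 0% = ATP-challenged DMSO wells and 100% = DMSO wells without ATP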
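Test system: untransfected parental CHO cell line; also added: ATP stimulus; dosing: 5.6 µM, single dose; signal: calcium-sensitive Fluo-8 fluorescence; measure: percent inhibition of ATP-evoked calcium rise, normalized to controls; benchmarks: low control ATP plus DMSO, high control DMSO only; replication: one well per compound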
CHO-K1 Ca antag: nonselective inhibitor or artifact in parental CHO-K1 cells. ATP-induced calcium, Fluo-8 fluorescence. inhibition, % at 3 µM. 360,000 tested, 0.6% active;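 active = inhibition above a per-plate cutoff, the plate's mean sample inhibition plus 3 SD, cut at about 24% in these data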;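 note: 0% = DMSO plus EC80 ATP and 100% = DMSO alone without ATP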
M1 PAM parental: M1 PAM counterscreen hit in parental CHO-K1 cells. ATP EC20, Fluo-8 calcium fluorescence; 0% at ATP EC20, 100% at ATP max. activation, % at 3 µM. 360,000 tested, 0.02% active. AID 602247;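 active = activation above the run cutoff, the mean activation of all test compounds plus 3 SD, cut at about 40% in these data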;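 note: peak over basal fluorescence ratio in a 140 s read after ATP addition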
M1 ag parental: nonselective activator or artifact in parental CHO-K1 cells. Fluo-8 calcium fluorescence; scaled to maximal ATP response, vehicle zero. activation, % at 3 µM. 360,000 tested, 0.48% active; in the data active = activation above about 15%;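 note: untransfected CHO-K1 host cells lacking M1 receptor as counterscreen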
Active calls of the source: *; / = not tested or not shown.

SMILES	OX1R antag-1	OX1R antag-2	CHO parental Ca	CHO-K1 Ca antag	M1 PAM parental	M1 ag parental
CC1=CCC(/C=N\Nc2nnc3c(n2)[nH]c2ccccc23)CC1 (centres undefined)	-12	55*	-6	/	/	/
O=C(O)CN1C(=O)/C(=C/c2ccccc2Cl)Oc2ccccc21	2	30	-8	-6	-8	0
CCn1c(C)nc2cc(-c3nnc(-c4c(-c5ccccc5)noc4C)o3)ccc21	13	45*	37*	1	8	6
Cc1ccc(NC(=O)CCSc2nnnn2-c2ccc3c(c2)OCO3)cc1C	-19	71*	-8	18	-8	1
COc1ccc(-n2nnnc2CNC(=O)C2CC(=O)N(c3ccc(F)cc3)C2)cc1 (centres undefined)	/	/	/	28*	-16	0
CCOC(=O)c1c[nH]c2ccc([N+](=O)[O-])cc12	/	/	/	-12	5	1
Oc1ccc(C[C@H]2CN([C@@H](Cc3ccc(O)cc3)CN3CCC[C@@H]3CN3C(=S)NC[C@@H]3Cc3ccccc3)C(=S)N2CCc2ccccc2)cc1	/	/	/	34*	0	0
COc1nc(C)ccc1-c1noc(-c2ccccn2)n1	-10	14	-14	-13	3	-1
Cc1ccc2oc(NC(=O)N3CCOCC3)cc(=O)c2c1	-25	10	-25	31*	-4	0
COc1ccc([C@H]2C[C@@H](O)[C@H](n3cc(COC(=O)c4ccccc4)nn3)CN2Cc2cccs2)cc1	/	/	/	-6	4	1
Cc1ccc(N=C2NC(=O)/C(=C/c3cccn3C)S2)cc1	21	17	-16	-9	24	3
COc1ccccc1NC(=O)CSc1nc2ccccc2cc1Cc1ccccc1	-18	23	-45	-11	42*	1
Cc1cccc(OCCC(=O)Nc2ccc(C)c(S(=O)(=O)N3CCOCC3)c2)c1	-6	11	-9	-25	20	10
COc1cc(C)nc(-c2csc(C)n2)n1	-13	10	-7	3	-23	0
COCC(C)n1c(SCC(=O)N2CCCCC2)nc2ccccc2c1=O (centres undefined)	-31	-8	-27	4	4	0
CCN1/C(=C/C(=O)c2ccco2)Sc2ccccc21	-7	54	-27	1	10	0
O=C(CCl)Nc1c(C(=O)Nc2ccc3c(c2)OCCO3)oc2ccccc12	-6	68*	-16	-4	7	1
Cc1ccc(NC(=O)N(C2=NCC(C)S2)c2ccccc2)cc1 (centres undefined)	-8	5	-16	-7	6	1
Cc1cc(C)c(S(=O)(=O)/N=C2/C=C(Sc3ncn[nH]3)C(=O)c3ccccc32)cc1C	0	63*	-6	7	14	2
COc1ccccc1NC(=O)c1cc2cc(Br)ccc2cc1O	10	19	45*	29*	-9	15*
Cc1ccc(NC(=O)CSc2ccc(C(N)=O)cc2[N+](=O)[O-])cc1C	-29	11	33*	3	4	2
O=[N+]([O-])c1ccc(N=NN(CCO)CCO)cc1	1	47*	-1	9	5	0
C=CC[C@@H](CC(=O)N[C@H](CO)Cc1ccccc1)C(=O)N[C@H](COC(=O)[C@@H](CC=C)CC(=O)OC(C)(C)C)Cc1c[nH]c2ccccc12	84*	-1	61*	-5	5	1
O=C(Cc1ccccc1)NCC(=O)Nc1cccc(Cl)c1	-20	4	2	-11	-2	1
Cc1ccccc1CSc1nn2c(=O)c(C)nnc2s1	-12	12	-5	24*	-20	0
SMILES	OX1R antag-1	OX1R antag-2	CHO parental Ca	CHO-K1 Ca antag	M1 PAM parental	M1 ag parental
COc1cccc(CN2CCN(C(=O)c3ccc(-c4ccccc4)cc3)CC2)c1	-32	8	-11	5	11	16*
Cc1ccc2nc(C(C)O)[nH]c2c1 (centres undefined)	1	11	45*	-9	10	0
Cc1ccc(Cl)cc1NC(=O)COC(=O)c1ccccc1O	-20	15	-3	-7	9	3
C=CCn1c(=N)n(CC(=O)c2cccc([N+](=O)[O-])c2)c2ccccc21	-21	39*	-6	-6	20	0
CCCc1cc(Nc2ccccc2)n2ncnc2n1	-15	15	11	-4	-3	0
CC(=O)c1c(C)[nH]c(C(=O)OCc2nnc(-c3ccc([N+](=O)[O-])cc3)o2)c1C	10	15	11	11	-22	1
Cc1ccc(S(=O)(=O)N(C)CC(=O)Nc2nc3ccccc3s2)cc1	8	29	6	24*	-11	2
O=C(CSc1nc2ccccc2s1)CSc1nc2ccccc2s1	-23	45*	-11	-19	13	1
C[C@H](CO)N1C[C@H](C)[C@@H](CN(C)S(=O)(=O)c2ccccc2)OCCCC[C@H](C)Oc2ccc(NC(=O)CCC(F)(F)F)cc2C1=O	/	/	/	8	-12	0
O=C(COC(=O)[C@H](Cc1c[nH]c2ccccc12)NC(=O)c1ccc(Cl)cc1)Nc1ccc2c(c1)OCO2	34	6	35*	4	13	1
COc1ccc(Cc2c(C(C)(C)C)nc3c(C)cc(Br)cn23)c(C)c1	/	/	/	25*	10	0
Cn1ccnc1COc1ccc(/C=N/O)cc1	-9	11	-3	-7	-2	1
O=C1CC(NCc2ccccc2)C(=O)N1c1ccc(F)cc1 (centres undefined)	/	/	/	2	-13	-1
Cc1ccc([C@H]2C(C(=O)O)=CC[C@@H](c3ccc(C(C)C)cc3)N2S(=O)(=O)c2ccc(C)cc2)cc1	29	29	37*	-6	6	6
COCCn1c(C)c(C)c2c(NCCc3ccccc3)ncnc21	/	/	/	-2	-2	7
Nc1nc(CSc2nc3ccccc3s2)nc(Nc2ccccc2)n1	60*	92*	-30	/	/	/
COc1cc(/C=N/n2cnnc2)ccc1OCCOc1ccccc1	-2	25	0	-9	18	2
COc1ccc2c(c1)sc(=N)n2C	-1	16	-4	-16	3	1
O=C(c1ccc(O)cc1)c1ccc(O)cc1O	4	7	-2	0	4	2

Screening results (PubChem)
